Experiment [1] relates to Rattus norvegicus. Description: Antiinflammatory activity against carrageenan-induced edema in Sprague-Dawley rat assessed as right hind paw volume at 100 mg/kg, po administered 4 hrs post challenge measured after 60 mins. The format is functional. The procedure, abridged: (§1)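 Rats received intraplantar carrageenan. Right hind paw volume was measured 4 h after the carrageenan injection and compared with saline/carrageenan-treated controls. Oral dosing in CMC vehicle; volume recorded at 60 min after treatment.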
For orientation: Carrageenan injected into the paw causes an acute inflammation.

Experiment [2] relates to Aorta. Description: Vasorelaxation activity against KCl-induced contraction in isolated Wistar rat thoracic endothelium-denulated aortic rings. The format is functional, tissue-based. The procedure, abridged:
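Endothelium-denuded thoracic aortic rings from male Wistar rats (250−350 g); denudation confirmed by <10% relaxation to 10 μM ACh. Rings precontracted with 30 mM KCl; compound added at 3-fold increasing concentrations, 1 nM to 10 μM. Isometric tension recorded. Emax given as % of KCl tone; pIC50 derived. Mean ± standard error of 6−10 experiments; repeated with 1 μM ODQ.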

The test system of experiment [3] is Rattus norvegicus. Description: Antiinflammatory activity against carrageenan-induced paw edema in Sprague-Dawley rat assessed as paw weight at 100 mg/kg, po administered 4 hrs post challenge measured after 30 mins (reference value: 31.9+/-3.0 g). The format is functional.
Experiment [4] concerns Rattus norvegicus. The experiment is described as follows: Antiinflammatory activity against carrageenan-induced paw edema in Sprague-Dawley rat assessed as paw weight at 40 mg/kg, po administered 4 hrs post challenge measured after 60 mins (reference value: 29.8+/-3.1 g). Type of experiment: functional.
In experiment [5] the test system is J774. Description: Selectivity ratio of IC50 for COX1 in mouse J774 cells to IC50 for COX2 in mouse J774 cells. The format is cell-based. The procedure, abridged:
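Ratio of J774 IC50s, COX-1 over COX-2. For COX-1, cells were pretreated with compound for 15 min, then given 15 μM arachidonic acid for 30 min at 37 °C. For COX-2, cells received E. coli LPS 10 μg/mL for 24 h with compound at 0.01–10 μM. PGE2 was measured by RIA in triplicate wells over three experiments. IC50 came from a sigmoidal fit.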

Experiment [6] concerns the target T1, Prostaglandin G/H synthase 1 (Mus musculus, UniProt P22437).
T1 sequence (P22437 whole entry): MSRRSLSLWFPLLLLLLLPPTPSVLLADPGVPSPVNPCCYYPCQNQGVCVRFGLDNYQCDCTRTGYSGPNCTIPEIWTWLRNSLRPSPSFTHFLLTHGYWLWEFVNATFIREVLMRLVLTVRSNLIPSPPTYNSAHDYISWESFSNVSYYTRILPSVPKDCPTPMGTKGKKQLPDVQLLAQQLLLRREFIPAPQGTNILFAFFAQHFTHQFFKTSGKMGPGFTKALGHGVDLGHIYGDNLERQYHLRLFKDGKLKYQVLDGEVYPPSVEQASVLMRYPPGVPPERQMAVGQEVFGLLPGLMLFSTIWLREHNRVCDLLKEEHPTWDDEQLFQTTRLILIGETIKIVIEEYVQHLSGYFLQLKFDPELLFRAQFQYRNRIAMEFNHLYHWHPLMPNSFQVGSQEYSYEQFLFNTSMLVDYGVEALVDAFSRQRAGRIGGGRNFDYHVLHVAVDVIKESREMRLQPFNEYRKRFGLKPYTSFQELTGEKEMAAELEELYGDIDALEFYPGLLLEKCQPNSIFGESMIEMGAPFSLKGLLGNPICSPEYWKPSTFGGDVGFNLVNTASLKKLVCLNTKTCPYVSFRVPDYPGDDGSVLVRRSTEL
The experiment is described as follows: Inhibition of COX-1-mediated PGE2 production in arachidonic acid-stimulated mouse J774 cells incubated for 15 mins prior to arachidonic acid-challenge by radioimmunoassay. The format is cell-based. The procedure, abridged:
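J774 murine macrophages grown in DMEM with 10% FBS and allowed to adhere for 2 h at 37 °C. Cells were pretreated with compound at 10 μM for 15 min, then given 15 μM arachidonic acid for 30 min at 37 °C. Where inhibition exceeded 50%, 0.01–1 μM was also tested. Supernatant PGE2 was measured by RIA as % inhibition versus control, in triplicate wells over three experiments. IC50 came from a sigmoidal variable-slope fit.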

The target in experiment [7] is T2, Prostaglandin G/H synthase 1 (Mus musculus) (UniProt P22437).
T2 sequence (whole entry): T1 sequence (P22437 whole entry)
The experiment is described as follows: Inhibition of COX-1-mediated PGE2 production in arachidonic acid-stimulated mouse J774 cells at 10 uM incubated for 15 mins prior to arachidonic acid-challenge by radioimmunoassay. Type of experiment: cell-based. The procedure, abridged:
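J774 murine macrophages grown in DMEM with 10% FBS and allowed to adhere for 2 h at 37 °C. Where inhibition exceeded 50%, 0.01–1 μM was also tested. Supernatant PGE2 was measured by RIA as % inhibition versus control, in triplicate wells over three experiments. IC50 came from a sigmoidal variable-slope fit.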

In experiment [8] the test system is Rattus norvegicus. The experiment is described as follows: Antiinflammatory activity against carrageenan-induced edema in Sprague-Dawley rat assessed as right hind paw volume at 20 mg/kg, po administered 4 hrs post challenge measured after 60 mins. Type of experiment: functional. The procedure, abridged:
as §1

Experiment [9] concerns the target T3, Prostaglandin G/H synthase 2 (Homo sapiens, UniProt P35354).
T3 sequence (P35354 whole entry): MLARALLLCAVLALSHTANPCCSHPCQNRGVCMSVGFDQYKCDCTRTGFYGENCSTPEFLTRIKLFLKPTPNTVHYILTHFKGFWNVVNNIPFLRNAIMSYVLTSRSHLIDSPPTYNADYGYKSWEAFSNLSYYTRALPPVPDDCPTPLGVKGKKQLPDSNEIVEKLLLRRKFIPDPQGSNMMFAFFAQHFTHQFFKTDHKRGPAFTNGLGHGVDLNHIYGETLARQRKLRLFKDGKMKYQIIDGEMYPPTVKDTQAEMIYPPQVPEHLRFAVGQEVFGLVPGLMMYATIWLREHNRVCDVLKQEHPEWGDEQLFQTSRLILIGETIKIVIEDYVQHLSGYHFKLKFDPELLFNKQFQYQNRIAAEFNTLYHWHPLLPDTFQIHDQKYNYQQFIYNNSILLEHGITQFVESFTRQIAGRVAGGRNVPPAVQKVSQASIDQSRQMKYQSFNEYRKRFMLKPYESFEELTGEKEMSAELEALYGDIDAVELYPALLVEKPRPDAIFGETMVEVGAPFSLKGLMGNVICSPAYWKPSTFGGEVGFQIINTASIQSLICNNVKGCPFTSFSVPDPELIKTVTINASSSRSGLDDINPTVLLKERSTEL
The experiment is described as follows: Inhibition of COX2-mediated PGE2 production in LPS-induced human whole blood after 60 mins by radioimmunoassay.

Experiment [10] deals with Prostaglandin G/H synthase 1 (Homo sapiens, UniProt P23219). Description: Inhibition of platelet COX1-mediated TXB2 production in LPS-induced human whole blood after 60 mins by radioimmunoassay. The format is tissue-based.
The test system of experiment [11] is Rattus norvegicus. Description: Antiinflammatory activity against carrageenan-induced paw edema in Sprague-Dawley rat assessed as paw weight at 40 mg/kg, po administered 4 hrs post challenge measured after 30 mins (reference value: 29.8+/-3.1 g). Type of experiment: functional.
Experiment [12] has as its system Mus musculus. Description: Analgesic activity in Swiss albino mouse abdominal constriction model assessed as reduction in acetic acid-induced writhing response for 10 mins at 40 mg/kg, po administered 30 mins prior to acetic acid-challenge measured after 5 mins relative to vehicle-treated control. The format is functional, Abdomen. Also on record: scale not given: the % may be the effect or the level left. The procedure, abridged:
(§2)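 Male Swiss albino mice (23−25 g); 0.6% acetic acid (10 mL/kg) injected ip. Stretching movements counted for 10 min, starting 5 min after administration. Oral doses in carboxymethylcellulose (CMC) vehicle, compared with vehicle-treated mice.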
In general terms: In writhing tests, fewer writhes than in controls are read as antinociception.

For experiment [13], the system named is Rattus norvegicus. Description: Antiinflammatory activity against carrageenan-induced edema in Sprague-Dawley rat assessed as right hind paw volume at 40 mg/kg, po administered 4 hrs post challenge measured after 60 mins. The format is functional. The procedure, abridged:
as §1

For experiment [14], the system named is Rattus norvegicus. The experiment is described as follows: Antiinflammatory activity against carrageenan-induced paw edema in Sprague-Dawley rat assessed as paw weight at 100 mg/kg, po administered 4 hrs post challenge measured after 60 mins (reference value: 31.9+/-3.0 g). Type of experiment: functional.
For experiment [15], the system named is Aorta. The experiment is described as follows: Vasorelaxation activity against KCl-induced contraction in isolated Wistar rat thoracic endothelium-denulated aortic rings in the presence of guanylate cyclase inhibitor ODQ. Type of experiment: functional, tissue-based. The procedure, abridged: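 Thoracic aortic rings from male Wistar rats (250–350 g), endothelium removed by rubbing; rings relaxing ≥10% to ACh 10 μM on KCl 30 mM tone were discarded. ODQ 1 μM was incubated, then rings were contracted with KCl 30 mM and given 3-fold increasing concentrations of 1 nM–10 μM.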

The test system of experiment [16] is Rattus norvegicus. The experiment is described as follows: Antiinflammatory activity against carrageenan-induced paw edema in Sprague-Dawley rat assessed as paw weight at 20 mg/kg, po administered 4 hrs post challenge measured after 30 mins (reference value: 32.6+/-2.7 g). Type of experiment: functional.
Experiment [17] relates to Rattus norvegicus. Description: Antiinflammatory activity against carrageenan-induced paw edema in Sprague-Dawley rat assessed as paw weight at 20 mg/kg, po administered 4 hrs post challenge measured after 60 mins (reference value: 32.6+/-2.7 g). The format is functional.
Experiment [18] has as its system Rattus norvegicus. The experiment is described as follows: Antiinflammatory activity against carrageenan-induced paw edema in Sprague-Dawley rat assessed as paw weight at 30 mg/kg, po administered 4 hrs post challenge measured after 120 mins (reference value: 31.8+/-2.5 g). Type of experiment: functional.
Experiment [19] relates to Rattus norvegicus. The experiment is described as follows: Analgesic activity in Sprague-Dawley rat assessed as reduction in carrageenan-induced paw hyperalgesia at 30 mg/kg, po administered 4 hrs post challenge measured after 30 mins relative to vehicle-treated control. Also on record: scale not given: the % may be the effect or the level left.
Experiment [20] has as its system Rattus norvegicus. Description: Antiinflammatory activity against carrageenan-induced edema in Sprague-Dawley rat assessed as right hind paw volume at 30 mg/kg, po administered 4 hrs post challenge measured after 60 mins. The format is functional. The procedure, abridged:
as §1

Experiment [21] has as its system Rattus norvegicus. Description: Antiinflammatory activity against carrageenan-induced paw edema in Sprague-Dawley rat assessed as paw weight at 30 mg/kg, po administered 4 hrs post challenge measured after 30 mins (reference value: 31.8+/-2.5 g). Type of experiment: functional.
In experiment [22] the test system is Rattus norvegicus. The experiment is described as follows: Antiinflammatory activity against carrageenan-induced paw edema in Sprague-Dawley rat assessed as paw weight at 30 mg/kg, po administered 4 hrs post challenge measured after 60 mins (reference value: 31.8+/-2.5 g). Type of experiment: functional.
The subject of experiment [23] is Mus musculus. Description: Analgesic activity in Swiss albino mouse abdominal constriction model assessed as reduction in acetic acid-induced writhing response at 30 mg/kg, po administered 30 mins prior to acetic acid-challenge measured after 5 mins relative to vehicle-treated control. Type of experiment: functional, Abdomen. Also on record: scale not given: the % may be the effect or the level left. The procedure, abridged: as §2

In general, IC50 refers to the concentration needed to halve the response being measured. The inhibition is the share of the control response that was lost under treatment.

Active and inactive are the calls of the source. The calls are words filed in the database; no cut-off is given here. Bounds are passed on as bounds.

Sequence of Prostaglandin G/H synthase 1 (Homo sapiens, UniProt P23219) (P23219 whole entry): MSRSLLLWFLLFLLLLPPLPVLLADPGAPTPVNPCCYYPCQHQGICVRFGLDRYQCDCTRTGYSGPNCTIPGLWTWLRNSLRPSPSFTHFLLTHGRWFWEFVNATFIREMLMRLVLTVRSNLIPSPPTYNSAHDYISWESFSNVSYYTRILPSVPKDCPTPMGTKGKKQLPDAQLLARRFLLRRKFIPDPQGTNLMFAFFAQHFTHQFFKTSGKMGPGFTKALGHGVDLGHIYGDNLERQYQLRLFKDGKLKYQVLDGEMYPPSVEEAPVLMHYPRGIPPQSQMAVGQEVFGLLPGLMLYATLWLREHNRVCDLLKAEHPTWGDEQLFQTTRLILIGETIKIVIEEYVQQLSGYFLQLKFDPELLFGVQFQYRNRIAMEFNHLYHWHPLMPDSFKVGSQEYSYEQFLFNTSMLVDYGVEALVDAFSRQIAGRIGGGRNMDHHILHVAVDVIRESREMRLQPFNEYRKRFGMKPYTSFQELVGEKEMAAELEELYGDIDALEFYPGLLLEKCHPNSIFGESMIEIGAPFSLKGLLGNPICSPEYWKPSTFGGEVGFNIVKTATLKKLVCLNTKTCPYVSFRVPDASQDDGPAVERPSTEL

Turning to `Cc1c(CC(=O)OCCO[N+](=O)[O-])cc(-c2ccc(S(C)(=O)=O)cc2)n1-c1cccc(F)c1`, the Activity was determined as 1.88 mL in experiment [1]; 57.2 g in experiment [3]; 38.7 g in experiment [4]; 2.52 mL in [8]; 54.1 g in experiment [11]; 70% in experiment [12]. The Activity came to 2.17 mL in experiment [13], 36.5 g in experiment [14], 40.1 g in [16] and 35.3 g in [17]. Moreover, the IC50 in experiment [2] is 0.331 µM; in experiment [6], over 10 µM; in experiment [9] it was 3.2 µM; in experiment [10], 9.6 µM. For the same molecule, in [5], the Ratio IC50 is over 526. In experiment [7], the inhibition turned out to be 36%. In addition, the outcome in experiment [15] was inactive.
For the molecule `Cc1c(CC(=O)OCCO)cc(-c2ccc(S(C)(=O)=O)cc2)n1-c1cccc(F)c1`, the Activity was 39.3 g in experiment [18]; 80% in [19]; 2.51 mL in experiment [20]; 55.7 g in experiment [21]; 52.3 g in experiment [22]; 70% in experiment [23]. Further, the Ratio IC50 in experiment [5] was over 118. Moreover, the figures for the IC50 in experiment [6], in [9] and in experiment [10] were over 10 µM, 1.7 µM and 12.2 µM, respectively. For the same molecule, the inhibition in [7] is 33%.
